According to ChEMBL document CHEMBL4266033, “Neolymphostin A Is a Covalent Phosphoinositide 3-Kinase (PI3K)/Mammalian Target of Rapamycin (mTOR) Dual Inhibitor That Employs an Unusual Electrophilic Vinylogous Ester” (J Med Chem, 2018):
Active and inactive are the calls of the source. The rule behind the calls is not given here.

Tests used:
[1] = target: T1, Phosphatidylinositol 4,5-bisphosphate 3-kinase catalytic subunit delta isoform (Homo sapiens, UniProt O00329); experiment: Binding affinity to human PI3Kdelta after 1 hr by KINOMEscan assay
T1 sequence (O00329 whole entry): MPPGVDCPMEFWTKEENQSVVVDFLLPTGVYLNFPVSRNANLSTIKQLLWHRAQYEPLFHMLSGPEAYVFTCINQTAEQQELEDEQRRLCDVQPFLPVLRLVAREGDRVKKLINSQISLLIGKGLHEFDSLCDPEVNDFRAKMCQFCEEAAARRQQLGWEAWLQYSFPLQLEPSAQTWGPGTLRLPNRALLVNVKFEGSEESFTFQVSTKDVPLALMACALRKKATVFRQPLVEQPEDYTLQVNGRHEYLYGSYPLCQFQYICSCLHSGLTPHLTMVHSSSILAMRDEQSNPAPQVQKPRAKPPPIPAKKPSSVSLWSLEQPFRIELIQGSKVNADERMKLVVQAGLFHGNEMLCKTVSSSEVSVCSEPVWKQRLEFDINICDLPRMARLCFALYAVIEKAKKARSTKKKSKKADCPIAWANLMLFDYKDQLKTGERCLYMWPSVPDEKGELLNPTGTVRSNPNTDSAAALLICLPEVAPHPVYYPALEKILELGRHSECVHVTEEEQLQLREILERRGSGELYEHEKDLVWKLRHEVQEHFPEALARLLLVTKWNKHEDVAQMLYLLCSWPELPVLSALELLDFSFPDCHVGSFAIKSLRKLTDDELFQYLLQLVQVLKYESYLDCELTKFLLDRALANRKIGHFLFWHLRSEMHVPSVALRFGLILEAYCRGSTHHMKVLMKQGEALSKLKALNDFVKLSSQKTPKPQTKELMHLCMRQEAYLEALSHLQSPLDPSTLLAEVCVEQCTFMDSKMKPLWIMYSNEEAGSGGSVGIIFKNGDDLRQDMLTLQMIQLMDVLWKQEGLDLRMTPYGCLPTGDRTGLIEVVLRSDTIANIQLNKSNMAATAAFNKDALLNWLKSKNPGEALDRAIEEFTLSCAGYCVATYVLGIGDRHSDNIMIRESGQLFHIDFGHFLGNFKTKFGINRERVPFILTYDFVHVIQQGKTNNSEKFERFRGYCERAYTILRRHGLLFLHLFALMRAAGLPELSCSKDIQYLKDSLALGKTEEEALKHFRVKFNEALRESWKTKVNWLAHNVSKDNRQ

[2] = target: Serine/threonine-protein kinase mTOR (Homo sapiens, UniProt P42345); experiment: Binding affinity to human mTOR after 1 hr by KINOMEscan assay
[3] = target: T2, Serine/threonine-protein kinase PLK4 (Homo sapiens) (UniProt O00444); experiment: Binding affinity to human PLK4 at 1 uM after 1 hr by KINOMEscan assay
T2 sequence (whole entry): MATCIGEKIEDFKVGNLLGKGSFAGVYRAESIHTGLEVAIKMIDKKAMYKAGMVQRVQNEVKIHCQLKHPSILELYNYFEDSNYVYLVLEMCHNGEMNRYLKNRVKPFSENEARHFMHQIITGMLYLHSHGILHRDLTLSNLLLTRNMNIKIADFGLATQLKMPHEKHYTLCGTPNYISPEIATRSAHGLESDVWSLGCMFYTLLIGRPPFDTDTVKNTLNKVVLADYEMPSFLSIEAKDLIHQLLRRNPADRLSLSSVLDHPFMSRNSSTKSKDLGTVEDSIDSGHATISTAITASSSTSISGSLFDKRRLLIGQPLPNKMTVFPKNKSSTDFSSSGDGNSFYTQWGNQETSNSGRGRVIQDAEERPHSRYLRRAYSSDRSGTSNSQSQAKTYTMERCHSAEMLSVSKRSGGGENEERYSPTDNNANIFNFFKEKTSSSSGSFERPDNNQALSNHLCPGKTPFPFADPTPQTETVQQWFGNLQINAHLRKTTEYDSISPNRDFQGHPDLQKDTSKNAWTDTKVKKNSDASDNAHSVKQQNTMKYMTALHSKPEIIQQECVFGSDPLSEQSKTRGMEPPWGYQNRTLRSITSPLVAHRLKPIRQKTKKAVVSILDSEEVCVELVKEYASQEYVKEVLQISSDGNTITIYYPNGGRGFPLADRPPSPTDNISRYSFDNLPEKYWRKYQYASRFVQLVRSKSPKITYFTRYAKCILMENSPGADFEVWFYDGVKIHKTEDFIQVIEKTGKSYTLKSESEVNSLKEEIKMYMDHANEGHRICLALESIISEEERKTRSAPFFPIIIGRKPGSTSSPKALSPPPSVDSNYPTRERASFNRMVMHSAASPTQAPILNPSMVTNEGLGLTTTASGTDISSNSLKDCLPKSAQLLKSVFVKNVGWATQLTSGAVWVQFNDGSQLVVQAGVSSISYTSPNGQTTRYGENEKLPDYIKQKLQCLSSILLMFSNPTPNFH

[4] = target: T3, Aurora kinase A (Homo sapiens) (UniProt O14965); experiment: Binding affinity to human AURKA at 1 uM after 1 hr by KINOMEscan assay
T3 sequence (whole entry): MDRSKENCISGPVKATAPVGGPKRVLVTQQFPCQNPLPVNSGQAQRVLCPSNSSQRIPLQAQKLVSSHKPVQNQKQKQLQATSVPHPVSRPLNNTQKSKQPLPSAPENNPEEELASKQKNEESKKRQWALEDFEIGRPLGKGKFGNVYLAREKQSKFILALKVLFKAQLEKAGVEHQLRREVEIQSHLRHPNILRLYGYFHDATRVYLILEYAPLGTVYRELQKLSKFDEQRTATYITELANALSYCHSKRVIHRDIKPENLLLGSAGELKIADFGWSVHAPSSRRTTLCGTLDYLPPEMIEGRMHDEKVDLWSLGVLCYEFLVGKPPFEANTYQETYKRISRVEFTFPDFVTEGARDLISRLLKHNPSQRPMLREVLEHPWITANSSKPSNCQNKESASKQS

[5] = target: Mitogen-activated protein kinase 9 (Homo sapiens) (UniProt P45984); experiment: Binding affinity to human JNK2 at 1 uM after 1 hr by KINOMEscan assay
Chain of Mitogen-activated protein kinase 9 (Homo sapiens) (P45984 whole entry, looked up, canonical isoform): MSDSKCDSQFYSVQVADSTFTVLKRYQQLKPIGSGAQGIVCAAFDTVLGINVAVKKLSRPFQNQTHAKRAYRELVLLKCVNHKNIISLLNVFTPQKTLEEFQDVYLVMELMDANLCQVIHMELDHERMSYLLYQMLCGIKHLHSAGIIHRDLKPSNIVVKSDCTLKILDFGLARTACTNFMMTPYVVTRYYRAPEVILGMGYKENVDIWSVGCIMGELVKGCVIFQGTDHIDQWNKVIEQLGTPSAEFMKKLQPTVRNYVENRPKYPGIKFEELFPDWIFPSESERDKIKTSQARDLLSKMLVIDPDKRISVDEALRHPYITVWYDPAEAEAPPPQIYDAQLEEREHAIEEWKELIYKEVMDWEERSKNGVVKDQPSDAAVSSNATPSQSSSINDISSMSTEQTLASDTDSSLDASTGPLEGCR

[6] = target: Phosphatidylinositol 4,5-bisphosphate 3-kinase catalytic subunit gamma isoform (Homo sapiens, UniProt P48736); experiment: Binding affinity to human PI3Kgamma equilibrate for 1 hr by scan-kinetic platform assay
Chain of Phosphatidylinositol 4,5-bisphosphate 3-kinase catalytic subunit gamma isoform (P48736 whole entry, canonical isoform): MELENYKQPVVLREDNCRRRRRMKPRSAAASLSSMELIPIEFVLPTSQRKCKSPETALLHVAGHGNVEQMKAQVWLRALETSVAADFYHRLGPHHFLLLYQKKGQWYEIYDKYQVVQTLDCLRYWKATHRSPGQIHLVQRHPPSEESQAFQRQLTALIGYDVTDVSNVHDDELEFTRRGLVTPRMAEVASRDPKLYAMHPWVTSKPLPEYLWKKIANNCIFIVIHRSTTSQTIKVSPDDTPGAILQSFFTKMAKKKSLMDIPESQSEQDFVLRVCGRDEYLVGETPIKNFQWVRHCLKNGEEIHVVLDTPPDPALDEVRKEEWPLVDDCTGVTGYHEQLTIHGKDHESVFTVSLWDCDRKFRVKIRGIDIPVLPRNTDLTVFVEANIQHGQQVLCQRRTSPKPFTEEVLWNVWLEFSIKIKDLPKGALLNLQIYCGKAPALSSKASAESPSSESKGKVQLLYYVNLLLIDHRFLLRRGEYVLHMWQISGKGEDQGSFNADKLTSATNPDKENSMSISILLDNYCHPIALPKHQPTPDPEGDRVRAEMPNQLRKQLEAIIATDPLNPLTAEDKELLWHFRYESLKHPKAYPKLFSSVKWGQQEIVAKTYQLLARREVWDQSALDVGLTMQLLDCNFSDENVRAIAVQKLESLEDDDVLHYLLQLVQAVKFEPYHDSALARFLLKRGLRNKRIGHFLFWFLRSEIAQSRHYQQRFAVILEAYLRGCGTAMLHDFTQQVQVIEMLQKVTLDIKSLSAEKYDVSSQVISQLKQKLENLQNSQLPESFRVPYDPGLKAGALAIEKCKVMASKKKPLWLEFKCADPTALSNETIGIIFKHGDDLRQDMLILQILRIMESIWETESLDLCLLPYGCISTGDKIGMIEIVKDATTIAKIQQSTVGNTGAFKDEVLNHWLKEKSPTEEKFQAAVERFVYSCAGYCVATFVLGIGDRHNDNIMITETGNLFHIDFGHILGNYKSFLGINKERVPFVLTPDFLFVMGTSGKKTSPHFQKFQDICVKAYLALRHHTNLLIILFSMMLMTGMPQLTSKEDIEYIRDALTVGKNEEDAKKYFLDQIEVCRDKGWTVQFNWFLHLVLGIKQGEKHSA
In short: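 scanKINETIC format on PI3Kα and PI3Kγ. […] Arm C: equilibrated 1 h. Arm B: equilibrated 1 h, diluted 30-fold, then re-equilibrated. Arm D: diluted immediately, then equilibrated. Kd compared with and without the dilution step to judge reversibility.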

Kd [1]: 4.9 nM
Kd [2]: 10 nM
Activity [3]: Active
Activity [4]: Active
Activity [5]: Active
Kd [6]: 2 to 3.3 nM
Structure (SMILES): CO/C=C/C(=O)c1cc2c3c(c(N)cc(NC(=O)C(C)C)c3n1)N=C2
